Measurements: ChEMBL document CHEMBL4371006, “Discovery of N-[4-(Quinolin-4-yloxy)phenyl]benzenesulfonamides as Novel AXL Kinase Inhibitors” (J Med Chem, 2018)
Blank lines part the entries; values can stand above or below the compound they belong to. Calls of active or inactive are those of the source. The calls are words filed in the database; no cut-off is given here.

Legend:
[1] = molecular target: T1, Tyrosine-protein kinase receptor UFO (Homo sapiens, UniProt P30530); assay: Inhibition of AXL (unknown origin) phosphorylation after 1 hr by ELISA
T1 sequence (P30530 whole entry): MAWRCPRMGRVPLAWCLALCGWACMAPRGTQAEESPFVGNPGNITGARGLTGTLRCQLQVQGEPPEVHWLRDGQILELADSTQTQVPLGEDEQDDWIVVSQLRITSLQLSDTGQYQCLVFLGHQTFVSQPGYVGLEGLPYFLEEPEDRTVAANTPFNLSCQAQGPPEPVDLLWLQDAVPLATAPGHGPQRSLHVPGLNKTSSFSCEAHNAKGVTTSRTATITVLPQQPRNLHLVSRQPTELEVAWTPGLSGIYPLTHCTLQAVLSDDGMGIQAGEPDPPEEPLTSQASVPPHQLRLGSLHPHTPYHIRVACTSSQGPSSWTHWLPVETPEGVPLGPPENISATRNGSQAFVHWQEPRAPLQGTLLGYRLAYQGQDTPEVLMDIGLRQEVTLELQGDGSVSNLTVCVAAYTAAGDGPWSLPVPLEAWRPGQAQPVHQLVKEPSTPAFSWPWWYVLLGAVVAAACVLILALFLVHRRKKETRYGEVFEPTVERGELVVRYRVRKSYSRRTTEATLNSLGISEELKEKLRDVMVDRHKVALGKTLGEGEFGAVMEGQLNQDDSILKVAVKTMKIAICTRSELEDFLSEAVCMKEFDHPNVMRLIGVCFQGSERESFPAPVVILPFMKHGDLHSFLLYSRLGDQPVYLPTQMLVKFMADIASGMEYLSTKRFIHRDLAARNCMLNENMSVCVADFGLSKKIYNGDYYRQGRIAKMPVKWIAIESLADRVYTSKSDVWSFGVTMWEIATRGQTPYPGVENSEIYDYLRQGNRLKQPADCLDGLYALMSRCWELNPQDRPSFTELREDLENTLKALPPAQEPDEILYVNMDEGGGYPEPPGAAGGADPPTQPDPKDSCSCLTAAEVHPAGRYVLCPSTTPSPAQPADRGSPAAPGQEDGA

[2] = molecular target: Tyrosine-protein kinase receptor UFO (Homo sapiens) (UniProt P30530); assay: Binding affinity to wild-type human partial length AXL (R497 to Y821 residues) expressed in bacterial expression system assessed as residual binding level at 5 umol/L by Kinomescan method
[3] = molecular target: Serine/threonine-protein kinase 10 (Homo sapiens, UniProt O94804); assay: Binding affinity to wild-type human partial length LOK (E16 to V314 residues) expressed in bacterial expression system assessed as residual binding level at 5 umol/L by Kinomescan method
[4] = molecular target: Protein-tyrosine kinase 6 (Homo sapiens) (UniProt Q13882); assay: Binding affinity to wild-type human partial length BRK (L166 to T451 residues) expressed in bacterial expression system assessed as residual binding level at 5 umol/L by Kinomescan method
[5] = molecular target: T2, Proto-oncogene tyrosine-protein kinase Src (Homo sapiens, UniProt P12931); assay: Binding affinity to wild-type human partial length SRC (L240 to L536 residues) expressed in bacterial expression system assessed as residual binding level at 5 umol/L by Kinomescan method
[6] = molecular target: Tyrosine-protein kinase Blk (Homo sapiens) (UniProt P51451); assay: Binding affinity to wild-type human partial length BLK (G211 to L503 residues) expressed in bacterial expression system assessed as residual binding level at 5 umol/L by Kinomescan method
[7] = molecular target: Tyrosine-protein kinase Lck (Homo sapiens) (UniProt P06239); assay: Binding affinity to wild-type human partial length LCK (R207 to P509 residues) expressed in bacterial expression system assessed as residual binding level at 5 umol/L by Kinomescan method
[8] = molecular target: Receptor-interacting serine/threonine-protein kinase 2 (Homo sapiens, UniProt O43353); assay: Binding affinity to wild-type human partial length RIPK2 (M1 to K310 residues) expressed in bacterial expression system assessed as residual binding level at 5 umol/L by Kinomescan method
[9] = molecular target: Platelet-derived growth factor receptor alpha (Homo sapiens) (UniProt P16234); assay: Binding affinity to wild-type human partial length PDGFRA (V575 to D1002 residues) expressed in mammalian expression system assessed as residual binding level at 5 umol/L by Kinomescan method
[10] = molecular target: Platelet-derived growth factor receptor beta (Homo sapiens) (UniProt P09619); assay: Binding affinity to wild-type human partial length PDGFRB (V582 to Y1009 residues) expressed in bacterial expression system assessed as residual binding level at 5 umol/L by Kinomescan method
[11] = molecular target: Macrophage colony-stimulating factor 1 receptor (Homo sapiens) (UniProt P07333); assay: Binding affinity to wild-type human partial length CSF1R (I564 to S939 residues) expressed in bacterial expression system assessed as residual binding level at 5 umol/L by Kinomescan method
[12] = molecular target: Epithelial discoidin domain-containing receptor 1 (Homo sapiens) (UniProt Q08345); assay: Binding affinity to wild-type human partial length DDR1 (R565 to V876 residues) expressed in bacterial expression system assessed as residual binding level at 5 umol/L by Kinomescan method
[13] = molecular target: T3, Epidermal growth factor receptor (Homo sapiens, UniProt P00533); assay: Binding affinity to wild-type human partial length EGFR (R669 to V1011 residues) expressed in bacterial expression system assessed as residual binding level at 5 umol/L by Kinomescan method
[14] = molecular target: Tyrosine-protein kinase ABL1 (Homo sapiens) (UniProt P00519); assay: Binding affinity to wild-type human phosphorylated ABL1 (S229 to K512 residues) expressed in mammalian expression system assessed as residual binding level at 5 umol/L by Kinomescan method
[15] = molecular target: Mast/stem cell growth factor receptor Kit (Homo sapiens) (UniProt P10721); assay: Binding affinity to wild type human partial length c-KIT (I571 to D952 residues) expressed in bacterial expression system assessed as residual binding level at 5 umol/L by Kinomescan method
[16] = molecular target: T4, Hepatocyte growth factor receptor (Homo sapiens, UniProt P08581); assay: Binding affinity to wild type human partial length c-MET (D1010 to S1367 residues) expressed in bacterial expression system assessed as residual binding level at 5 umol/L by Kinomescan method
[17] = molecular target: T1, Tyrosine-protein kinase receptor UFO; assay: Inhibition of AXL (unknown origin)
[18] = molecular target: T2, Proto-oncogene tyrosine-protein kinase Src; assay: Inhibition of SRC (unknown origin)
[19] = molecular target: T4, Hepatocyte growth factor receptor; assay: Inhibition of c-MET (unknown origin)
[20] = molecular target: T3, Epidermal growth factor receptor; assay: Inhibition of wild type EGFR (unknown origin)
[21] = Ratio of IC50 for antimigratory activity against human MDA-MB-231 cells after 3.5 hrs by microscopy based Boyden chamber assay to IC50 for inhibition of AXL (unknown origin)
MDA-MB-231 [22] = assay: Antimigratory activity against human MDA-MB-231 cells after 3.5 hrs by microscopy based Boyden chamber assay; type: functional, cell-based; conditions: MDA-MB-231, 3.5 h
Method in brief: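 Modified Boyden chamber: MDA-MB-231 cells plated in 0.1% FCS medium, migrating through 8 µm pore membrane toward 1% FCS chemoattractant for 3.5 h; transmigrated cells counted microscopically in at least 5 random fields per well.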

MDA-MB-231 [23] = assay: Anti-invasive activity against human MDA-MB-231 cells up to 3 uM after 5 hrs by matrigel assay; type: functional, cell-based
Method in brief: (§1)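 MDA-MB-231 cells (7000/well) seeded on polymerized 3 mg/mL Matrigel (set ≥16 h at 37°C) in serum-free medium; inhibitor added at seeding, aggregates forming over 5 h.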

MDA-MB-231 [24] = assay: Antimigratory activity against human MDA-MB-231 cells assessed as inhibition of large cell aggregate formation after 5 hrs by matrigel assay; type: functional, cell-based; conditions: MDA-MB-231, 5 h; method in brief: as §1
[25] = Selectivity ratio of compound effect for anti-invasive activity against human MDA-MB-231 cells to IC50 for AXL (unknown origin) phosphorylation
[26] = Toxicity in SCID/beige mouse xenografted with human MDA-MB-231 cells assessed as body weight gain at 10 mg/kg, iv administered 3 times per week measured 3 times per week starting at day 12; type: organism-based; conditions: in vivo
MDA-MB-231 [27] = assay: Antitumor activity against human MDA-MB-231 cells xenografted in mouse assessed as tumor growth inhibition at 10 mg/kg, iv administered 3 times per week measured 3 times per week starting at day 12; type: functional, organism-based
Method in brief: (§2)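 Female SCID/Beige mice inoculated with 2 x 10^6 MDA-MB-231 cells in HBSS:Matrigel (1:1) into third mammary fat pad under ketamine/xylazine. Test agent 30 mg/kg ip twice daily (12 h apart) in PEG400/H2O 70:30, or paclitaxel 10 mg/kg iv three times weekly; 10 mice/group. Tumors measured three times weekly from day 12; lungs and lymph nodes excised, formalin-fixed, nodes H&E-scored (mean ± SEM).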

MDA-MB-231 [28] = assay: Antimetastatic activity against human MDA-MB-231 cells xenografted in mouse assessed as reduction in lung metastasis at 10 mg/kg, iv administered 3 times per week measured 3 times per week starting at day 12 by hematoxylin and eosin staining based assay relative to control; type: functional; parameters: scale not given: the % may be the effect or the level left; method in brief: as §2
MDA-MB-231 [29] = assay: Antimetastatic activity against human MDA-MB-231 cells xenografted in mouse assessed as reduction in lymph node infiltrates at 10 mg/kg, iv administered 3 times per week measured 3 times per week starting at day 12 by hematoxylin and eosin staining based assay; type: functional, organism-based; method in brief: as §2

T2 sequence (P12931 2-536 limits assumed): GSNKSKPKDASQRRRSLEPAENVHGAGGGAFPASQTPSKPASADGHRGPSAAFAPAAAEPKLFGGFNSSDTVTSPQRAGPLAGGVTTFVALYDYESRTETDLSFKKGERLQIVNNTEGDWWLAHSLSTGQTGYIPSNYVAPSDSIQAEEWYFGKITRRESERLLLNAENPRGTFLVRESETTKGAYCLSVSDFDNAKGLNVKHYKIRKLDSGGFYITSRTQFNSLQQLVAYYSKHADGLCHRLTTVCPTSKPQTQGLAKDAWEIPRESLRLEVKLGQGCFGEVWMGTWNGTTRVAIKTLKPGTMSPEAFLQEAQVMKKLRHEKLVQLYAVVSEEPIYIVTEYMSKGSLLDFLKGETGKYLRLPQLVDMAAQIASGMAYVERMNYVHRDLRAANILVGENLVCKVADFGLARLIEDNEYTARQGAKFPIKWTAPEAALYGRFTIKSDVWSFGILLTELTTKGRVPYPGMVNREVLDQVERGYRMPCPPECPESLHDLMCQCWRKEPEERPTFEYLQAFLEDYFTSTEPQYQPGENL
T4 sequence (P08581 whole entry, the tested form may be a part): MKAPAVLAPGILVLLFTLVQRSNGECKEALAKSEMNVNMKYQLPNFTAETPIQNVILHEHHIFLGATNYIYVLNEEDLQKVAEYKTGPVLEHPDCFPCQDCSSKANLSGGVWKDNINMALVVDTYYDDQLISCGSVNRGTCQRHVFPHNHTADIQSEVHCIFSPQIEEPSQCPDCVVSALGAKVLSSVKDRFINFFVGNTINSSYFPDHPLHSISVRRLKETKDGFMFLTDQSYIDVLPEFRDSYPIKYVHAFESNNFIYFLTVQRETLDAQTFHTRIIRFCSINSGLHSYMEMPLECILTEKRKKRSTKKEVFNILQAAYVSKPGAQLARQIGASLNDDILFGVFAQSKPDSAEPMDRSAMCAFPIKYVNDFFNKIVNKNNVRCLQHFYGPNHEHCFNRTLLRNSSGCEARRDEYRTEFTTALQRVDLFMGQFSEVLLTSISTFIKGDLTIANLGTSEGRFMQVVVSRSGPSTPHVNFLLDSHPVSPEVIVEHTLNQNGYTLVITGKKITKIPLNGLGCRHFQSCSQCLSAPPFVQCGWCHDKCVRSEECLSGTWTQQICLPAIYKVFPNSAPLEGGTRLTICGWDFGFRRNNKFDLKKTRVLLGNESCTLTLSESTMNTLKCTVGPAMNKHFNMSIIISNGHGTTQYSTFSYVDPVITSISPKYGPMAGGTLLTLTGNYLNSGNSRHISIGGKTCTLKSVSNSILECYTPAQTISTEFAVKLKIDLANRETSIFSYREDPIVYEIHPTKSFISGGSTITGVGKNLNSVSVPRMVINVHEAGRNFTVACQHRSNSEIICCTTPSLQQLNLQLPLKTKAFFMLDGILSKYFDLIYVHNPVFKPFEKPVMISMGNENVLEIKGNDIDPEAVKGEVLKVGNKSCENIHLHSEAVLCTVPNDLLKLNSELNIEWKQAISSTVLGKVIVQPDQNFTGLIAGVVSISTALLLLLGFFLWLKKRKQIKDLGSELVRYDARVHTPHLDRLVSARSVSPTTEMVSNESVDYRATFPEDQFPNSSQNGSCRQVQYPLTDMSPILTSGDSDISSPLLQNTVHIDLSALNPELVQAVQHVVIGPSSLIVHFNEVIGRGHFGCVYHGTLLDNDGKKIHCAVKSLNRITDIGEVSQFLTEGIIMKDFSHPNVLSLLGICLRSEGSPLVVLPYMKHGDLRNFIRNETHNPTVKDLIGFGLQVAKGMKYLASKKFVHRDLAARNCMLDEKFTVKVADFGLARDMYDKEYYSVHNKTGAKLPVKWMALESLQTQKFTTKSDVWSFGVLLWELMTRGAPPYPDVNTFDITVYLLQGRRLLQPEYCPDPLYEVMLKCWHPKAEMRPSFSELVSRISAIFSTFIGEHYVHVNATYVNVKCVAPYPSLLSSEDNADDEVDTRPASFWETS
T3 sequence (P00533 whole entry, the tested form may be a part): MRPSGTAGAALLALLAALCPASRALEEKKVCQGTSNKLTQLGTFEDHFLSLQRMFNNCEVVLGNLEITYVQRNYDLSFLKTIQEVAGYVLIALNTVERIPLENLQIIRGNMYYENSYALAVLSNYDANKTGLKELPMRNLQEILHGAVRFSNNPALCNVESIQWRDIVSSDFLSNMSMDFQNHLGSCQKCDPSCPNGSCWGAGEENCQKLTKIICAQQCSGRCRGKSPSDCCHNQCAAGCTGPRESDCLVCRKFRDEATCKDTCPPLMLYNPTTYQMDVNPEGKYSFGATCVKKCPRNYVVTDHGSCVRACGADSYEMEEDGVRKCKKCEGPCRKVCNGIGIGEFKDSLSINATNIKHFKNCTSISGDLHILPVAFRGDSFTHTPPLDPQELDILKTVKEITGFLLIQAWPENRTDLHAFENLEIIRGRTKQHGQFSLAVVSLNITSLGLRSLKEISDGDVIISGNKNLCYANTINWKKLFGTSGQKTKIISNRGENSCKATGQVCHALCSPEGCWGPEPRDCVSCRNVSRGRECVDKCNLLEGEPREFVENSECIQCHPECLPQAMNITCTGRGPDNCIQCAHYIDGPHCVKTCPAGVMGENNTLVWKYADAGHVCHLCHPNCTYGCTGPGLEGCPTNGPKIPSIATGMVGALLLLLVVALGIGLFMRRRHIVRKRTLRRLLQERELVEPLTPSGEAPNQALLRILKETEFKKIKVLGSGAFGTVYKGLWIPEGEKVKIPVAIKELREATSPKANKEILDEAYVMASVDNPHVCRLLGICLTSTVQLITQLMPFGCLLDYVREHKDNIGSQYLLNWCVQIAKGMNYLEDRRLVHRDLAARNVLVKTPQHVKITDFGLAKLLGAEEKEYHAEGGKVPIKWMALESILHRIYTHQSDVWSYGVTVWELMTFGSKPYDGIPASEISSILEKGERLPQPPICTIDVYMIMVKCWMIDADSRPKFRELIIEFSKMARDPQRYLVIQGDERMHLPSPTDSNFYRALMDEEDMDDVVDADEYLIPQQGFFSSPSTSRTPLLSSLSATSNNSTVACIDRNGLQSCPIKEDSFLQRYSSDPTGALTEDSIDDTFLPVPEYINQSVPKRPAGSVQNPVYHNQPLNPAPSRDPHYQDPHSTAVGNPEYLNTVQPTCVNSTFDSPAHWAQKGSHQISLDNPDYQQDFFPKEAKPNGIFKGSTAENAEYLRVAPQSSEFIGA
Chain of Mast/stem cell growth factor receptor Kit (Homo sapiens) (P10721 whole entry, the tested form may be a part): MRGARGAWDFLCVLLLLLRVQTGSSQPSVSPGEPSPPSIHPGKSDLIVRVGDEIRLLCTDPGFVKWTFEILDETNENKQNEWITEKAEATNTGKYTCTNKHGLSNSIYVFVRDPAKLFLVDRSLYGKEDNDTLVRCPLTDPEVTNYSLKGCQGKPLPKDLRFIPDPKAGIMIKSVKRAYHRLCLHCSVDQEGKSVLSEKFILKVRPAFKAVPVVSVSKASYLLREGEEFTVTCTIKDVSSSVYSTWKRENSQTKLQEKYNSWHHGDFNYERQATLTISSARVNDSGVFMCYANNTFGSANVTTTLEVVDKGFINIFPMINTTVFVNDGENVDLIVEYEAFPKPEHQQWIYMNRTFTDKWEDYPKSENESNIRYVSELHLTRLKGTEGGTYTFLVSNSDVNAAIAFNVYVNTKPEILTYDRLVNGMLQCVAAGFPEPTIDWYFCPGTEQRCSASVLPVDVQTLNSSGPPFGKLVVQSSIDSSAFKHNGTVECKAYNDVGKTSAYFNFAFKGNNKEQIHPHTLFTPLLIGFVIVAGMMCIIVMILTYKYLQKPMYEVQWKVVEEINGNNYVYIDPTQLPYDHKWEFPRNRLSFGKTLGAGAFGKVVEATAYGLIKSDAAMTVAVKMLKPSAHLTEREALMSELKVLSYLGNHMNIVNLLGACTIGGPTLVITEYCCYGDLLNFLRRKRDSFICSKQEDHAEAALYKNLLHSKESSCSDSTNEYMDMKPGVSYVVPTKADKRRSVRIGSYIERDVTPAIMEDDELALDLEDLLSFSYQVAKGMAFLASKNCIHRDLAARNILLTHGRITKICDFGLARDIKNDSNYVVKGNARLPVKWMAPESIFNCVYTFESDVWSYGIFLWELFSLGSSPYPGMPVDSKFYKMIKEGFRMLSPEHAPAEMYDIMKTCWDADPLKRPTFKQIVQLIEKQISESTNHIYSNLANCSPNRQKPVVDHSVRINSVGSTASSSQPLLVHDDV
Chain of Tyrosine-protein kinase Blk (Homo sapiens) (P51451 2-505 limits assumed): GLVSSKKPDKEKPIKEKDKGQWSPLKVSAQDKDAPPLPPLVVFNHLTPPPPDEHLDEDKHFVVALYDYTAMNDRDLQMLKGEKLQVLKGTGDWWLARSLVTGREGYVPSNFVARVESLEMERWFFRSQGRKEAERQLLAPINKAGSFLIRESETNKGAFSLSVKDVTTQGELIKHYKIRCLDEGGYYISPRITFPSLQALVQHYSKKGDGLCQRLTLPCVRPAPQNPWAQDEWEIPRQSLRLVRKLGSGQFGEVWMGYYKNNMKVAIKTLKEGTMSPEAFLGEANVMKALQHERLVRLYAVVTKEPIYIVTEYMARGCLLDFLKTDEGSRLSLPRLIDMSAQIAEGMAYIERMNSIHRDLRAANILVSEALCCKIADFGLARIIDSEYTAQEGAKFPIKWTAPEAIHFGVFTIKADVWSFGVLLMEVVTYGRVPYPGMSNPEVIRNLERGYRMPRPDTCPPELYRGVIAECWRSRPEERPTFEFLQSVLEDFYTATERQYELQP
Chain of Protein-tyrosine kinase 6 (Homo sapiens) (Q13882 whole entry, looked up, the tested form may be a part): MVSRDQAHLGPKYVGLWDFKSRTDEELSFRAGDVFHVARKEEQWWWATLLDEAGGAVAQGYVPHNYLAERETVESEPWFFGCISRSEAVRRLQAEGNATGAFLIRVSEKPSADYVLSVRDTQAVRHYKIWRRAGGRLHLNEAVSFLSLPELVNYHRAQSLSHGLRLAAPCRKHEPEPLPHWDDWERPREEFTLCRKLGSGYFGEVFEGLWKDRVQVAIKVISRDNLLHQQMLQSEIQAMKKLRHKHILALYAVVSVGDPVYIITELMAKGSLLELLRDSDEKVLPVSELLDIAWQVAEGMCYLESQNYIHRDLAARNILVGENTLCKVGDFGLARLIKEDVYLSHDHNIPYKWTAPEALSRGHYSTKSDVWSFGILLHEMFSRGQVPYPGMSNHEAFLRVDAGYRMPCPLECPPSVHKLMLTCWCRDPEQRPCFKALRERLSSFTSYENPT

IC50 [1]: > 1000 nM
Compound: COc1cc2c(Oc3ccc(NS(=O)(=O)c4cc(F)ccc4F)cc3F)ccnc2cc1OCC(=O)N(C)C

Activity [2]: Active | Activity [3]: Active | Activity [4]: Active | Activity [5]: Active | Activity [6]: Active | Activity [7]: Active | Activity [8]: Active | Activity [9]: Active | Activity [10]: Active | Activity [11]: Active | Activity [12]: Active | Activity [13]: Active | Activity [14]: Active | Activity [15]: Active | Activity [16]: Active | IC50 [17]: 46 nM | IC50 [18]: 1720 nM | IC50 [19]: 609 nM | IC50 [20]: 592 nM
Compound: COc1cc2c(Oc3ccc(NS(=O)(=O)c4ccccc4C(F)(F)F)cc3F)ccnc2cc1OCCCN1CCC(C)CC1
Ratio IC50 [21]: >50

The remaining lines, values behind:

Compound: COc1cc2c(Oc3ccc(NS(=O)(=O)c4ccccc4C(F)(F)F)cc3F)ccnc2cc1OCCCN1CCOCC1
IC50 [1]: 21 nM | Activity [2]: Active | Activity [3]: Active | Activity [4]: Active | Activity [5]: Active | Activity [6]: Active | Activity [7]: Active | Activity [8]: Active | Activity [9]: Active | Activity [10]: Active | Activity [11]: Active | Activity [12]: Active | Activity [13]: Active | Activity [14]: Active | Activity [15]: Active | Activity [16]: Active | IC50 [17]: 21 nM | IC50 [18]: 995 nM | IC50 [19]: 338 nM | IC50 [20]: 650 nM | Ratio IC50 [21]: >50

Compound: COc1cc2c(Oc3ccc(NS(=O)(=O)c4ccccc4OC(F)(F)F)cc3F)ccnc2cc1OCCCN1CCN(C)CC1
IC50 [1]: 51 nM | IC50 [17]: 51 nM | IC50 [18]: 1950 nM | IC50 [19]: 1540 nM | IC50 [20]: 3080 nM | IC50 (MDA-MB-231 [22]): 4300 nM | inhibition (MDA-MB-231 [23]): Active | IC50 (MDA-MB-231 [24]): 103 nM | Ratio IC50 [21]: >50 | Selectivity ratio [25]: 2 - 6

Compound: CC(=O)O[C@H]1C(=O)[C@@]2(C)[C@H]([C@H](OC(=O)c3ccccc3)[C@]3(O)C[C@H](OC(=O)[C@H](O)[C@@H](NC(=O)c4ccccc4)c4ccccc4)C(C)=C1C3(C)C)[C@]1(OC(C)=O)CO[C@@H]1C[C@@H]2O [PACLITAXEL]
Activity [26]: Toxic | TGI (MDA-MB-231 [27]): Active | Activity (MDA-MB-231 [28]): 54.3% | Activity (MDA-MB-231 [29]): inactive

Compound: COc1cc2nccc(Oc3ccc(NS(=O)(=O)c4c(F)cccc4F)c(F)c3)c2cc1OC
IC50 [1]: > 1000 nM

Compound: COc1cc2nccc(Oc3ccc(NS(=O)(=O)c4ccc(F)c(Cl)c4)c(F)c3)c2cc1OC
IC50 [1]: > 1000 nM
